The values that follow come from article PMC3123137 (Journal of immunology (Baltimore, Md. : 1950), 2011).

“Also recorded” adds a separate entry of the source. Bridge positions count the residues as written; N and C are the ends. Ends that are not written are not given here.

The test system of one test is plasma proteins. The note with it: ref [56], [57]; cited from earlier work.
The next test deals with cells. The note with it: soluble inhibitor or heparin-coated surface; ref [8]–[11]; cited from earlier work.
The subject of another test is various cells. Particulars: ref [11], [58], [59]; cited from earlier work.
For the next test, the system named is complement activation. Particulars: cited from earlier work.
The next test addresses fH1–4 (Homo sapiens, UniProt P08603). The test is described as follows: Monoclonal phage ELISA, N-terminal fragment. It is filed as binding. The note with it: phage clone; coated wells, 1 h room temperature, anti-M13 HRP/ABTS. In outline: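 Wells were coated overnight at 4°C with recombinant factor H SCR1–4 (5 μg/ml in PBS), with BSA wells in parallel, then blocked with 5% milk in PBST for 1 h. Amplified single third-round plaques were bound for 1 h at RT and washed six times with PBST. Detection used HRP anti-M13 mAb with ABTS. An unrelated cyclic-peptide phage served as control, and C3b as negative control.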
Background: An ELISA detects its analyte on a solid surface through an enzyme-linked reagent.

Test [1] deals with factor H cofactor activity. The test is described as follows: Factor H cofactor activity assay. It is filed as biochemical, human. The note with it: peptide expressed as fusion protein with phage PIII domain (Supplemental Fig. 2).
The next test has as its system sheep erythrocytes. Nature of the test: Hemolytic assay. It is filed as cell-based. In outline: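 Sheep erythrocytes washed in VBS–5 mM Mg2+/EGTA; cell amount set by water-lysis titration to give OD405 ~1. Serially diluted test compound or anti-factor H SCR19–20 mAb mixed with cells and human lepirudin plasma (1:10 in VBS–Mg2+/EGTA), 37°C, 1 h, shaking. Lysis read as supernatant OD405 after centrifugation. Run ≥3 times with different donors' plasma; means ± SD of a representative run.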

Test [2] deals with alternative pathway of complement. The test is described as follows: Inhibition of biomaterial-induced AP activation by immobilized peptide. It is filed as biochemical, human.
For test [3], the target named is T1, factor H (Homo sapiens, UniProt P08603). Nature of the test: ELISA, binding of purified factor H to immobilized peptide. The note with it: summary statement. In outline:
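Streptavidin (10 μg/ml in PBS) was coated overnight at 4°C and blocked with 2% BSA in PBS. Biotinylated test peptide or biotinylated linear compstatin control was added at 10 μg/ml for 30 min at RT. Purified human factor H was serially diluted in PBS from 2.5 μg/ml and bound for 1 h. Detection used goat anti-human factor H pAb, then HRP anti-goat IgG. Means ± SD, representative of three experiments.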

The target in test [4] is T1, factor H. Nature of the test: Factor H capture from lepirudin plasma by immobilized peptide. It is filed as binding. The note with it: no streptavidin-biotin conjugation.
The subject of another test is immune cells. Particulars: addition to blood, hemodialysis; ref [15]; cited from earlier work.

T1 sequence (P08603 19-1231): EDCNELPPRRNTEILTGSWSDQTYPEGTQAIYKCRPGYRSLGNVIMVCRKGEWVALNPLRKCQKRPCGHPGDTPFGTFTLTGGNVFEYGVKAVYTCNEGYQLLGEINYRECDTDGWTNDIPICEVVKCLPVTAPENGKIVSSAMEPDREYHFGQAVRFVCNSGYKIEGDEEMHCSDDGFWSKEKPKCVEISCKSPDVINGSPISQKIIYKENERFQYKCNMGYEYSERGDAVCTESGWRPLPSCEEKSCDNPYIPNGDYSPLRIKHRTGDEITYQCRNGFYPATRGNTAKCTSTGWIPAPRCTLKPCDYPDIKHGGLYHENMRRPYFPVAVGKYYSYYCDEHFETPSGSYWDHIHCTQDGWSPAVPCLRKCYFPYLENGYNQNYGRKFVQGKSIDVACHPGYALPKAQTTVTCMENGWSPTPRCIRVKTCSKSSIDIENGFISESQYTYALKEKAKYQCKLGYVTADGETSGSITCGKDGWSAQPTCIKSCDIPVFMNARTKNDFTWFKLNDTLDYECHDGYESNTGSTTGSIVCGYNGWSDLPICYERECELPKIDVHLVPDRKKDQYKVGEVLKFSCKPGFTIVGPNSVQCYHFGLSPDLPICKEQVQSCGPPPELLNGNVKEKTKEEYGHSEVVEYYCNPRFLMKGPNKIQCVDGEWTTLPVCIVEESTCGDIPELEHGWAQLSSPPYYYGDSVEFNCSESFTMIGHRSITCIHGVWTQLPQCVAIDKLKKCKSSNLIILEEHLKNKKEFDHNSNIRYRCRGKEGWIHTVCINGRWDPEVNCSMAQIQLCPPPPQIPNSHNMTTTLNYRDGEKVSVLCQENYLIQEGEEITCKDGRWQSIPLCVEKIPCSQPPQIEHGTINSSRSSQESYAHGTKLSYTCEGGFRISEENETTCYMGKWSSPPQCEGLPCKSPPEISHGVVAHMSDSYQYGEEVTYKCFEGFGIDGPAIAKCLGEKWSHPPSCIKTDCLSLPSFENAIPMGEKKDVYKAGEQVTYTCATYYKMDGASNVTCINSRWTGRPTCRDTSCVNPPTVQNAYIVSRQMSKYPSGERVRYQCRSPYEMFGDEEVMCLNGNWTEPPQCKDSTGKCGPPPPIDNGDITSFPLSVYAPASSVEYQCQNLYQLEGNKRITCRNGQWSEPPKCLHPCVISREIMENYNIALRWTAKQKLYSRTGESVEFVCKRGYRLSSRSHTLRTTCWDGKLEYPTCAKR
Sequence of fH1–4 (P08603 19-264): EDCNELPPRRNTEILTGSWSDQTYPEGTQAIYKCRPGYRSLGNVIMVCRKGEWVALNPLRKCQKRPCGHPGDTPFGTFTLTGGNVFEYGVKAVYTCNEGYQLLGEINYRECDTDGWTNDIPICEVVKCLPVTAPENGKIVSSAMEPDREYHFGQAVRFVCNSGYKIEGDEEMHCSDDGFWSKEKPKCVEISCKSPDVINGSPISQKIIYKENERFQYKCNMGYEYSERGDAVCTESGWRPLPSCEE

heparin: the “Plasma protein binding specificity” value in the test with plasma proteins was “broad binding specificity for plasma proteins”. Also, the “Biomaterial-induced activation and surface adhesion of cells” value in the test on cells is “inhibition of complement activation largely attenuates biomaterial-induced activation and surface adhesion of cells”. Further, the Activation of cells entry in the test with various cells is “induces activation of various cells”. The “Dependence of inhibition on factor H capturing” value in the test on complement activation (heparin coating, ref [55]) is on record as “independent of factor H capturing by heparin”. Moreover, the Biomaterial-induced complement activation entry with complement activation (highly concentrated heparin coating, ref [14], [53]–[55]) is reported as “inhibited biomaterial-induced complement activation”. In the test with complement activation (ref [14], [60]), the “Complement activation at low concentrations in the fluid phase” value is “may actually enhance complement activation at low concentrations in the fluid phase”.

ASSYDVGYSHDCRF [5-2C6]: on fH1–4, the “Binding to fH1–4 (N-terminal regulatory region)” value is recorded as “bound to the N-terminal regulatory region of factor H”. Besides, in test [1], the “Effect on cofactor assay as phage PIII fusion protein” value was “affected”.

“ASSSRCTYDHWCSH (disulfide 6-12 (inferred)) [5C6]”: the “Lysis of sheep erythrocytes” value in the test on sheep erythrocytes (5C6 up to 40 μM, lepirudin plasma 1:10 in VBS–Mg2+/EGTA, 37°C, 1 h, OD405) is “No lysis”. Further, in the test with sheep erythrocytes (soluble 5C6 peptide, hemolytic assay (conclusion)), the “Interference with factor H cell-surface binding / surface recognition” value is “does not interfere with the cofactor activity or cell-surface binding properties of factor H; also recorded: did not interfere with the surface recognition properties of factor H”. Besides, the “Inhibition of biomaterial-induced complement activation in undiluted plasma” value in test [2] (immobilized on model biomaterial surface, undiluted lepirudin plasma) is recorded as “substantial inhibition of biomaterial-induced complement activation”. In addition, the “Inhibition of complement, peptide coated directly onto polystyrene” value in test [2] (peptide coated directly, no streptavidin-biotin conjugation) is listed as “Neither factor H binding nor inhibition of complement was seen”. For the same molecule, the “Factor H-capturing activity” value at factor H [3] is on record as “high factor H-capturing activity while retaining its functional integrity; also recorded: able to capture factor H at high activity without interfering with its regulatory activity”. In addition, on factor H [4], the “Factor H binding, peptide coated directly onto polystyrene” value is listed as “Neither factor H binding nor inhibition of complement was seen”.

As to compstatin, in the test with cells, the “Biomaterial-induced activation and surface adhesion of cells” value is “inhibition of complement activation largely attenuates biomaterial-induced activation and surface adhesion of cells”. Moreover, the “Activation of immune cells and expression of pro-coagulative factors” value in the test on immune cells is “subsequent activation of immune cells and the expression of pro-coagulative factors”. The Filter-induced complement response entry in the test with complement activation (addition to blood, hemodialysis, ref [15]) is listed as “inhibited filter-induced complement response”.

Turning to “ASSGMCFTKKTVLC (disulfide 6-14 (inferred)) [4A1]”, the “Effect on hemolytic assay as phage PIII fusion protein” value in the test with sheep erythrocytes (peptide expressed as fusion protein with phage PIII domain (Supplemental Fig. 2)) is “affected”.

B1: decay accelerating factor (CD55): AP regulator immobilized on surfaces (protein, UniProt P08174 35-353, looked up)
Complement decay-accelerating …: DCGLPPDVPNAQPALEGRTSFPEDTVITYKCEESFVKIPGEKDSVICLKGSQWSDIEEFCNRSCEVPTRLNSASLKQPYITQNYFPVGTVVEYECRPGYRREPSLSPKLTCLQNLKWSTAVEFCKKKSCPNPGEIRNGQIDVPGGILFGATISFSCNTGYKLFGSTSSFCLISGSSVQWSDPLPECREIYCPAPPQIDNGIIQGERDHYGYRQSVTYACNKGFTMIGEHSIYCTVNNDEGEWSGPPPECRGKSLTSKVPPTVQKPTTVNVPTTEVSPTSQKTTTKTTTPNAQATRSTPVSRTTKHFHETTPNKGSGTTS
modifications: immobilized on surfaces
With B1, the “Biomaterial-induced complement after immobilization of AP regulators” value with complement activation (immobilized regulator, ref [39]–[41]) is “attenuated biomaterial-induced complement”.
